# An excerpt weighted towards active compounds, which were near 5.4% of everything screened.
# Mdm2 MdmX PPI: disrupts the human Mdm2-MdmX interaction; O15151+Q00987; SaOS-2 split-luciferase Mdm2/MdmX complementation, luminescence; inhibition, % at 8 µM; hit rate 3% among 330,000;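 active means inhibition of at least 50% at 8 µM in the primary screen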
# SKKanGAS inh: blocks kanamycin growth of S. pyogenes SKKanGAS strain | BacTiter-Glo, 6 h | inhibition, % at 7.5 µM | hit rate 1.3% among 300,000 | AID 1662;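 active means mean replicate score, as percent of positive control median, at least 50; inconclusive means mean below 50 but one replicate at or above 50; inactive means mean and every replicate below 50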;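 further: strain carries kanamycin resistance gene driven by streptokinase promoter and grows in 40 µg/ml kanamycin; loss of luminescence reflects streptokinase promoter inhibition or plain growth inhibition; 0% = median of DMSO wells and 100% = positive control at its reference dose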
# aSyn UTR inh: MLPCN primary screen, SNCA 5' untranslated region; inhibition, % (tested at 7.5 µM); AID 1813; hit rate 0.82% among 300,000; alpha-synuclein 5'UTR reporter, inhibitor activity; in the data active means inhibition above about 60%; inconclusive means no clear call, values can overlap the other calls;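 further: H4 neuroglioblastoma cells stably carrying SNCA 5'UTR luciferase fusion; 0% = DMSO wells and 100% = positive control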
# T cruzi inh: T. cruzi replication inhibition; T. cruzi beta-gal in NIH3T3, luminescence, 90 h; inhibition, % (no concentration beside the values); hit rate 1.4% among 300,000; AID 1885;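 active means mean inhibition across valid replicates above about 55%, limit read from the data; inconclusive means mean below that limit but half or more replicates reach it; inactive means mean below it, under half of replicates reach it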;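 further: signal also drops with host cell toxicity which is not excluded here; 0% = plate median of DMSO wells and 100% = zero luminescence signal; higher percent means less beta-gal luminescence so fewer parasites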
#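 Material: NIH/3T3 host cells with β-galactosidase reporter T. cruzi; Input: 5,000 host fibroblasts per well; Medium: DMEM, 2% fetal bovine serum; Compound: 50 nL DMSO compound solution per well; Schedule: 3 h host attachment, then at least 90 h co-culture; Detection: luminescent β-galactosidase signal after 60 min lysis.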
# CSC inhib: blocks cancer stem cells; cancer stem cell-like cells viability, luminescence; inhibition, % at 7.5 µM; hit rate 1.1% among 300,000; AID 2717; in the data active means inhibition above about 75%; inconclusive means no clear call, values can overlap the other calls; tested in HMLE shEcad cells
# Mdm2 MdmX conf: confirmation of human Mdm2/MdmX interaction inhibitors; inhibition, % at 8 µM; Mdm2-MdmX binding, luminescent assay; hit rate 55% among 10,000; shares compounds with Mdm2 MdmX PPI; in the data active means inhibition above about 40%
# FLuc counter: counter-screen for Mdm2/MdmX inhibitors: full-length luciferase; inhibition, % at 8 µM; SaOS-2 full-length luciferase counterscreen, luminescence; hit rate 77% among 6,200; shares compounds with Mdm2 MdmX PPI;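 active means mean inhibition at 8 µM reaching about 37%, which flags the compound as non-specific, limit read from the data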;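 further: p53-null SaOS-2 cells with luciferase driven by a doxycycline-inducible promoter; compound on cells about two nights before reading with doxycycline added after day one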
# Active calls of the source: *; ? = inconclusive; / = no result shown.
SMILES,Mdm2 MdmX PPI,SKKanGAS inh,aSyn UTR inh,T cruzi inh,CSC inhib,Mdm2 MdmX conf,FLuc counter
O=C(NCCOc1ccccc1)c1ccccc1[N+](=O)[O-],10,-7,-19,-11,-2,/,/
Cc1ccc2nc(NC(=O)c3cc(-c4ccco4)nc4ccccc34)sc2c1,61*,7,9,-7,27,31,/
O=C1c2ccc(Cl)cc2S(=O)(=O)c2cccc(C(=O)N3CCC(Cc4ccccc4)CC3)c21,68*,/,/,/,123*,-3,/
Cc1cc(S(=O)(=O)Nc2ccc(F)cc2)c(C)s1,-28,-1,-14,7,-8,/,/
Cc1cc(NC(=O)CSCC(=O)Nc2nc3ccccc3s2)no1,-4,/,/,/,-12,/,/
Cc1ccccc1S(=O)(=O)N1[C@@H](c2ccc(Cl)cc2)C(C(=O)O)=CC[C@H]1c1ccc(Cl)cc1,-5,/,/,/,23,/,/
Cc1ccc(NC(=O)c2ccccc2NS(=O)(=O)c2ccc(Cl)s2)cc1S(=O)(=O)N1CCOCC1,66*,38,23,10,/,45*,52*
C[C@H](CO)N1C[C@H](C)[C@@H](CN(C)C(=O)NC2CCCCC2)Oc2c(NC(=O)C3CCCCC3)cccc2C1=O,-7,/,/,/,/,/,/
c1ccc(-c2cn3nc(-c4ccccc4)cnc3n2)cc1,/,/,/,/,0,/,/
Cc1cccc(C)c1NC(=O)CNC(=O)c1ccccc1OCc1ccccc1,-1,-7,23,6,-18,/,/
CCOC(=O)[C@@H]1[C@H]2COc3cc(OC)ccc3[C@H]2N2C(=O)N(c3ccc(C(F)(F)F)cc3)C(=O)[C@@]12C,-6,14,21,10,-1,/,/
CCOC(=O)c1ccccc1NC(=O)COC(=O)c1cc([N+](=O)[O-])ccc1N1CCOCC1,21,12,5,12,-1,/,/
CN(C)C=Nc1ncc2c([nH]c3ccccc32)c1C#N,72*,-9,-113,-11,/,82*,23
COc1ccc(NC(=O)Cn2ncn3nc(-c4ccc(OC)cc4)cc3c2=O)cc1,80*,-6,16,14,1,20,90*
O=C(NCCN1CCOCC1)c1ccc2c(c1)N(Cc1cccc(F)c1)C(=O)c1ccccc1S2,8,1,2,-2,7,/,/
O=C(CCl)N1N=C(c2cccs2)CC1c1ccco1 (stereo unspecified),100*,-3,-10,83*,56,99*,53*
CN1CCc2c(sc(NC(=O)c3ccc(S(=O)(=O)N4CCc5ccccc54)cc3)c2C(N)=O)C1,96*,-13,4,-5,82*,83*,24
CC(=O)Nc1ccc(S(=O)(=O)Nc2ccccc2C(=O)N2CCCCC2)cc1,0,-2,0,-1,-14,/,/
CC(C)N1C(=O)/C(=C/c2nc3ccccc3c(=O)n2-c2ccccc2)c2ccccc21,78*,4,-66,77*,66,54*,37*
O=C(COC(=O)c1ccc(S(=O)(=O)C(F)F)cc1)Nc1ccccc1C(=O)NC1CC1,-10,/,/,/,-8,/,/
CCN(c1ccccc1)S(=O)(=O)c1ccc(C(=O)Nc2cc(C)ccn2)cc1,14,/,/,/,-2,/,/
Fc1ccc2c(c1)Sc1ccc(Cl)cc1CC2N1CCN(CCC2OCCO2)CC1 (stereo unspecified),31,4,-23,14,44,/,/
CNC(=O)CSc1nc2c([nH]c3ccccc32)c(=O)n1CCOC,11,-5,-5,-6,-5,/,/
CC(=O)NC1=NN(C(C)=O)C(C)(c2cccs2)S1 (stereo unspecified),55*,0,39,-2,8,42*,52*
COc1cccc(N(C(=O)Cn2nnc(-c3ccc(C)cc3)n2)C(C(=O)NC(C)(C)C)c2c[nH]c3ccccc23)c1 (stereo unspecified),24,12,18,35,-5,/,/
SMILES,Mdm2 MdmX PPI,SKKanGAS inh,aSyn UTR inh,T cruzi inh,CSC inhib,Mdm2 MdmX conf,FLuc counter
CCOCCCn1c(SCC(=O)Nc2ccc3[nH]c(=O)[nH]c3c2)nc2ccccc2c1=O,-11,-3,-11,-9,-17,/,/
O=C(CN1CCCC1)Nc1ccc(Oc2ccc(NC(=O)CN3CCCC3)cc2)cc1,56*,-4,-40,39,15,53*,58*
CC(C)(C)OC(=O)C[C@@H]1C/C=C\C[C@@H](CC(=O)N(CCO)Cc2ccccc2)C(=O)NC[C@H](c2ccccc2)OC1=O,60*,/,/,/,22,40*,71*
Cc1ccc2c(c1)c1c(n2CC(O)CNC2CCCCC2)CCCC1 (stereo unspecified),100*,-4,38,44,77*,46*,51*
Cc1ccc(SCCC(=O)N/N=C/c2ccccc2O)cc1,52*,34,25,17,22,44*,47*
CCCCn1c(SCC(=O)Nc2nccs2)nc2ccccc2c1=O,65*,4,-1,-10,-13,4,/
O=c1[nH]c(/C=C/c2ccc(OC(F)F)cc2)nc2c1cnn2-c1ccccc1,66*,-18,17,-2,2,-1,/
O=C(/C=C/c1cc([N+](=O)[O-])ccc1OC(F)F)Nc1cccc([N+](=O)[O-])c1,75*,6,20,45,/,23,/
Cc1ccc(CN(C)C(=O)C2CCC(=O)N(CCc3ccccc3)C2)o1 (stereo unspecified),-28,0,-34,0,/,/,/
O=c1oc2ccccc2cc1-c1cn2ccccc2n1,76*,0,98*,-10,36,62*,72*
CCCN(CCC)c1nc2ccccc2n2c(C)nnc12,9,6,28,36,0,/,/
COc1cc(/C=C/C(=O)O)cc(S(=O)(=O)N(CC(C)C)CC(C)C)c1OC,-30,-13,10,16,7,/,/
Cc1ccsc1C(=O)NC1CCCN(Cc2ccc(Cl)cc2)C1 (stereo unspecified),-10,-11,-6,44,0,/,/
C[C@@]12C(=O)Nc3cc(F)c(F)cc3C(=O)N1[C@H]1c3cc(Cl)ccc3OC[C@@H]1[C@@H]2c1ccccc1,51*,/,/,/,59,34,/
Cc1cccc(CS(=O)(=O)c2ncc(Cl)c(C(=O)Nc3c(C)cccc3C)n2)c1,94*,-21,35,-37,/,86*,51*
O=C(CSc1nncn1-c1ccccc1)N1CCCC1,10,0,-5,-17,/,/,/
O=C(O)c1ccc(NC2=C(Cl)C(=O)c3ccccc3C2=O)cc1,100*,43,0,55*,102*,91*,53*
O=C(Nc1nc2cc3c(cc2s1)OCCO3)c1ccncc1,-119,/,/,/,7,/,/
Cc1ccc(CC(=O)Nc2nc3c(s2)CCCC3)cc1,87*,6,-9,-2,2,79*,37*
CC(=O)c1ccc(OCCCC(=O)NCc2nnc3ccccn23)cc1,12,/,/,/,/,/,/
COc1ccc2c(c1OC)C(=O)N1c3ccccc3C(=O)N(c3ccccc3F)C21 (stereo unspecified),66*,-11,?,-2,12,60*,76*

# Source: PubChem (several laboratories)
